Source: ChEMBL document CHEMBL3112564, “Identification of clinically viable quinolinol inhibitors of botulinum neurotoxin A light chain” (J Med Chem, 2014)
Values after ≈ are worked out from the molar mass of the structure shown.

Assays:
[1] = target: Botulinum neurotoxin type A (Clostridium botulinum, UniProt P0DPI0)
[2] = Aqueous solubility of the compound at pH 1 after 24 hrs by shake flask method; format: physicochemical
Method in brief: (§1)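 Miniaturized shake-flask method: analyte at 1.0 mM in aqueous solution at pH 1.0 or 6.8, shaken gently (600 rpm) in a syringeless filter at room temperature for 24 h. Filtrate was collected after a further 30 min, diluted in 50:50 MeCN/water with 0.1% formic acid, and analysed by LC–MS/MS. Calibration range was 0.05–12.5 μM at pH 6.8 and 5.0–25000 μM at pH 1.0.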

Plasma [3] = experiment: Metabolic stability in Sprague-Dawley rat plasma assessed as compound remaining at 1 uM measured at 3 hrs by LC-MS/MS analysis; format: ADME, cell-free
Method in brief: (§2)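 Compound at 1.0 μM was incubated in plasma at 37 °C and sampled at 0, 1, 3, 5 and 24 h. Proteins were precipitated with cold acetonitrile containing internal standard, and samples were analysed by LC–MS/MS for percent remaining. Half-life came from regression analysis.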

Plasma [4] = experiment: Half life in Sprague-Dawley rat plasma at 1 uM by LC-MS/MS analysis; format: ADME, cell-free
Method in brief: as §2

Liver microsome [5] = experiment: Half life in Sprague-Dawley rat liver microsomes at 1 uM by reversed phase LC/MS analysis; format: ADME
Method in brief: (§3)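 Liver microsomes were from humans (pooled from 10 male donors) or male Sprague–Dawley rats aged 8–10 weeks. Incubations used 0.125 mg/mL total protein and 1.0 μM drug at 37 °C, sampled at 0, 5, 15, 30 and 60 min. Parent-to-product transitions were read by reversed-phase LC with triple quadrupole MS, and % remaining was taken relative to time zero. t1/2 = −ln(2)/k, with k from log–linear regression.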

Liver microsome [6] = experiment: Drug metabolism in Sprague-Dawley rat liver microsomes assessed as metabolic rate at 1 uM by reversed phase LC/MS analysis; format: ADME
Method in brief: as §3

Plasma [7] = experiment: Half life in human plasma at 1 uM by LC-MS/MS analysis; format: ADME, cell-free
Method in brief: as §2

Plasma [8] = experiment: Metabolic stability in human plasma assessed as compound remaining at 1 uM measured at 3 hrs by LC-MS/MS analysis; format: ADME, cell-free
Method in brief: as §2

Liver microsome [9] = experiment: Half life in human liver microsomes at 1 uM by reversed phase LC/MS analysis; format: ADME
Method in brief: as §3

Liver microsome [10] = experiment: Drug metabolism in human liver microsomes assessed as metabolic rate at 1 uM by reversed phase LC/MS analysis; format: ADME
Method in brief: as §3

[11] = Aqueous solubility of the compound at pH 6.8 after 24 hrs by shake flask method; format: physicochemical; conditions: buffer, pH 6.8, 24 h
Method in brief: as §1

Serum = experiment: Drug uptake in serum of alzheimer patient at 250 to 750 mg, po; format: ADME, cell-free; conditions: human, read-out: Drug uptake
Homo sapiens = organism: Homo sapiens; experiment: Half life in human; format: ADME, organism-based; conditions: in vivo

Botulinum neurotoxin type A, sequence (P0DPI0 2-448 limits assumed): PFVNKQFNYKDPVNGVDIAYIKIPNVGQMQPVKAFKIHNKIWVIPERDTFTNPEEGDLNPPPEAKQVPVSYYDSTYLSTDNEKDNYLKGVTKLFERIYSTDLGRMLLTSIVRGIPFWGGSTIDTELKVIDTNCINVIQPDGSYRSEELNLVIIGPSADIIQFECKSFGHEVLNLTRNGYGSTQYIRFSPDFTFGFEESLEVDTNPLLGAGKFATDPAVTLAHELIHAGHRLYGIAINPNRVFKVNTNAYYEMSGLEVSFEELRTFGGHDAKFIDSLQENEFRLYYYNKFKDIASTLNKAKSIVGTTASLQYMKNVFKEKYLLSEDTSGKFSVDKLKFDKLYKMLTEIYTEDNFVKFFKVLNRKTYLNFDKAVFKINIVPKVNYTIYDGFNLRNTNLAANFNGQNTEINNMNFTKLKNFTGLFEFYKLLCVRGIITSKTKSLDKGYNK

Cc1cccc(NC(c2ccc(N(C)C)cc2)c2ccc3ccc(C)nc3c2O)n1 (stereo unspecified)
IC50 [1]: 4.5 µM

Cc1ccnc(NC(c2ccc([N+](=O)[O-])cc2)c2ccc3ccc(C)nc3c2O)c1 (stereo unspecified)
solubility thermodynamic at 24 h [2]: 997 µM (≈ 399 µg/mL)
Stability (Plasma [3]): 98.5%
t1/2 (Plasma [4]): 109 h
t1/2 (Liver microsome [5]): 0.338 h
Drug metabolism (Liver microsome [6]): 0.271 µM/min/mg
t1/2 (Plasma [7]): 42 h
Stability (Plasma [8]): 92.2%
t1/2 (Liver microsome [9]): 1.93 h
Drug metabolism (Liver microsome [10]): 0.047 µM/min/mg
IC50 [1]: 1 µM

COc1ccc(C(Nc2ccccn2)c2ccc3cccnc3c2O)cc1 (stereo unspecified)
solubility thermodynamic at 24 h [2]: 102 µM (≈ 36.5 µg/mL)
Stability (Plasma [3]): 42.2%
t1/2 (Plasma [4]): 5 h
t1/2 (Liver microsome [5]): 0.188 h
Drug metabolism (Liver microsome [6]): 0.487 µM/min/mg
t1/2 (Plasma [7]): 6.1 h
Stability (Plasma [8]): 53.4%
t1/2 (Liver microsome [9]): 0.378 h
Drug metabolism (Liver microsome [10]): 0.242 µM/min/mg
IC50 [1]: 5.6 µM

COc1ccc(C(Nc2ccccn2)c2ccc3ccc(C)nc3c2O)cc1 (stereo unspecified)
solubility thermodynamic at 24 h [2]: 76.7 µM (≈ 28.5 µg/mL)
Stability (Plasma [3]): 86.6%
t1/2 (Plasma [4]): 5 h
t1/2 (Liver microsome [5]): 0.147 h
Drug metabolism (Liver microsome [6]): 0.627 µM/min/mg
t1/2 (Plasma [7]): 10.7 h
Stability (Plasma [8]): 66.2%
t1/2 (Liver microsome [9]): 0.283 h
Drug metabolism (Liver microsome [10]): 0.324 µM/min/mg
IC50 [1]: 1.9 µM

Cc1ccc2ccc(C(Nc3ccccn3)c3ccc(C)s3)c(O)c2n1 (stereo unspecified)
IC50 [1]: 2 µM

Oc1c(C(Nc2ccccc2Cl)c2ccccn2)ccc2cccnc12 (stereo unspecified)
IC50 [1]: 5.6 µM

Oc1c(C(Nc2ccccc2Cl)c2cccnc2)ccc2cccnc12 (stereo unspecified)
IC50 [1]: 1.9 µM

CCOC(=O)c1ccc(NC(c2ccccn2)c2ccc3cccnc3c2O)cc1 (stereo unspecified)
IC50 [1]: 5.1 µM

CCOC(=O)c1ccc(NC(c2cccnc2)c2ccc3cccnc3c2O)cc1 (stereo unspecified)
IC50 [1]: 2.9 µM

COC(=O)c1cccc(NC(c2ccccn2)c2ccc3cccnc3c2O)c1 (stereo unspecified)
IC50 [1]: 7.8 µM

COC(=O)c1cccc(NC(c2cccnc2)c2ccc3cccnc3c2O)c1 (stereo unspecified)
IC50 [1]: 4.2 µM

CCCOC(=O)c1ccc(NC(c2ccccn2)c2ccc3cccnc3c2O)cc1 (stereo unspecified)
IC50 [1]: 5.6 µM

CCCOC(=O)c1ccc(NC(c2cccnc2)c2ccc3cccnc3c2O)cc1 (stereo unspecified)
IC50 [1]: 3 µM

COc1ccc(C)cc1NC(c1ccccn1)c1ccc2cccnc2c1O (stereo unspecified)
IC50 [1]: 5.1 µM

COc1ccc(C)cc1NC(c1cccnc1)c1ccc2cccnc2c1O (stereo unspecified)
IC50 [1]: 4.4 µM

Cc1cc(Cl)ccc1NC(c1ccccn1)c1ccc2cccnc2c1O (stereo unspecified)
IC50 [1]: 5.2 µM

Cc1cc(Cl)ccc1NC(c1cccnc1)c1ccc2cccnc2c1O (stereo unspecified)
IC50 [1]: 2.3 µM

Cc1cccc(NC(c2ccccn2)c2ccc3cccnc3c2O)c1 (stereo unspecified)
IC50 [1]: 16.7 µM

Cc1cccc(NC(c2cccnc2)c2ccc3cccnc3c2O)c1 (stereo unspecified)
IC50 [1]: 6.7 µM

Oc1c(CNc2ccccn2)ccc2cccnc12
solubility thermodynamic at 24 h [2]: 1140 µM (≈ 287 µg/mL)
Stability (Plasma [3]): 76.3%
t1/2 (Plasma [4]): 12.9 h
t1/2 (Liver microsome [5]): 0.613 h
Drug metabolism (Liver microsome [6]): 0.149 µM/min/mg
t1/2 (Plasma [7]): 14.2 h
Stability (Plasma [8]): 96.1%
t1/2 (Liver microsome [9]): 0.452 h
Drug metabolism (Liver microsome [10]): 0.203 µM/min/mg
IC50 [1]: 26.7 µM

Cc1ccc2c(Cl)cc(I)c(O)c2n1
IC50 [1]: 14.1 µM

Cc1ccnc(NC(c2ccc([N+](=O)[O-])cc2)c2ccc3cccnc3c2O)c1 (stereo unspecified)
solubility thermodynamic at 24 h [2]: 1050 µM (≈ 405 µg/mL)
Stability (Plasma [3]): 100%
t1/2 (Plasma [4]): 51.1 h
t1/2 (Liver microsome [5]): 0.703 h
Drug metabolism (Liver microsome [6]): 0.13 µM/min/mg
t1/2 (Plasma [7]): 24.4 h
Stability (Plasma [8]): 90.9%
t1/2 (Liver microsome [9]): 0.425 h
Drug metabolism (Liver microsome [10]): 0.215 µM/min/mg
IC50 [1]: 4.3 µM

CCC(=O)NC(c1ccc(OC)c(OC)c1)c1ccc2cccnc2c1O (stereo unspecified)
IC50 [1]: > 100 µM

COc1cccc(C(Nc2cc(C)ccn2)c2ccc3cccnc3c2O)c1 (stereo unspecified)
IC50 [1]: 3.3 µM

CCC(=O)NC(c1ccc(N(C)C)cc1)c1ccc2cccnc2c1O (stereo unspecified)
IC50 [1]: > 100 µM

CCC(=O)NC(c1ccccc1Cl)c1ccc2cccnc2c1O (stereo unspecified)
IC50 [1]: > 100 µM

Cc1ccc2cccc(O)c2n1 [8-HYDROXY QUINALDINE]
IC50 [1]: > 30 µM

Oc1c(Cl)cc(Cl)c2cccnc12 [CHLOROXINE]
solubility thermodynamic at 24 h [2]: 326 µM (≈ 69.8 µg/mL)
solubility [11]: 0.532 µM (≈ 0.114 µg/mL)
Stability (Plasma [3]): 100%
t1/2 (Plasma [4]): 67.7 h
t1/2 (Liver microsome [5]): 0.917 h
Drug metabolism (Liver microsome [6]): 0.1 µM/min/mg
t1/2 (Plasma [7]): 18.6 h
Stability (Plasma [8]): 100%
t1/2 (Liver microsome [9]): 0.815 h
Drug metabolism (Liver microsome [10]): 0.112 µM/min/mg
IC50 [1]: 11.5 µM

Cc1ccc2c(Cl)cc(Cl)c(O)c2n1 [CHLORQUINALDOL]
solubility thermodynamic at 24 h [2]: 1100 µM (≈ 250 µg/mL)
Stability (Plasma [3]): 96.9%
t1/2 (Plasma [4]): 115 h
t1/2 (Liver microsome [5]): 0.643 h
Drug metabolism (Liver microsome [6]): 0.142 µM/min/mg
t1/2 (Plasma [7]): 24.5 h
Stability (Plasma [8]): 92.2%
t1/2 (Liver microsome [9]): 0.48 h
Drug metabolism (Liver microsome [10]): 0.19 µM/min/mg
IC50 [1]: 10.1 µM

Oc1c(I)cc(Cl)c2cccnc12 [CLIOQUINOL]
solubility thermodynamic at 24 h [2]: 38.1 µM (≈ 11.6 µg/mL)
concentration (Serum): 13 µM
Stability (Plasma [3]): 83.9%
t1/2 (Plasma [4]): 136 h
t1/2 (Liver microsome [5]): 1.28 h
Drug metabolism (Liver microsome [6]): 0.071 µM/min/mg
t1/2 (Plasma [7]): 42.4 h
Stability (Plasma [8]): 100%
t1/2 (Liver microsome [9]): 1.06 h
Drug metabolism (Liver microsome [10]): 0.086 µM/min/mg
t1/2 (Homo sapiens): 11 h
IC50 [1]: 20.3 µM

Oc1cccc2cccnc12 [OXYQUINOLINE]
IC50 [1]: > 30 µM
